Screening data deposited in PubChem BioAssay by The Scripps Research Institute Molecular Screening Center.
PLC-beta3 inh = human PLC-beta3 inhibitors, primary screen, biochemical, fluorescence; 370,000 tested, 0.18% active; 1-phosphatidylinositol 4,5-bisphosphate phosphodiesterase beta-3 (Homo sapiens), Q01970; Purified PLC-beta3, fluorogenic substrate; inhibition, % at 12.2 µM; in the data active = inhibition above about 11%;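 note: 0% = median of compound wells on plate and 100% = full blocker control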
Target sequence (Q01970 whole entry, looked up): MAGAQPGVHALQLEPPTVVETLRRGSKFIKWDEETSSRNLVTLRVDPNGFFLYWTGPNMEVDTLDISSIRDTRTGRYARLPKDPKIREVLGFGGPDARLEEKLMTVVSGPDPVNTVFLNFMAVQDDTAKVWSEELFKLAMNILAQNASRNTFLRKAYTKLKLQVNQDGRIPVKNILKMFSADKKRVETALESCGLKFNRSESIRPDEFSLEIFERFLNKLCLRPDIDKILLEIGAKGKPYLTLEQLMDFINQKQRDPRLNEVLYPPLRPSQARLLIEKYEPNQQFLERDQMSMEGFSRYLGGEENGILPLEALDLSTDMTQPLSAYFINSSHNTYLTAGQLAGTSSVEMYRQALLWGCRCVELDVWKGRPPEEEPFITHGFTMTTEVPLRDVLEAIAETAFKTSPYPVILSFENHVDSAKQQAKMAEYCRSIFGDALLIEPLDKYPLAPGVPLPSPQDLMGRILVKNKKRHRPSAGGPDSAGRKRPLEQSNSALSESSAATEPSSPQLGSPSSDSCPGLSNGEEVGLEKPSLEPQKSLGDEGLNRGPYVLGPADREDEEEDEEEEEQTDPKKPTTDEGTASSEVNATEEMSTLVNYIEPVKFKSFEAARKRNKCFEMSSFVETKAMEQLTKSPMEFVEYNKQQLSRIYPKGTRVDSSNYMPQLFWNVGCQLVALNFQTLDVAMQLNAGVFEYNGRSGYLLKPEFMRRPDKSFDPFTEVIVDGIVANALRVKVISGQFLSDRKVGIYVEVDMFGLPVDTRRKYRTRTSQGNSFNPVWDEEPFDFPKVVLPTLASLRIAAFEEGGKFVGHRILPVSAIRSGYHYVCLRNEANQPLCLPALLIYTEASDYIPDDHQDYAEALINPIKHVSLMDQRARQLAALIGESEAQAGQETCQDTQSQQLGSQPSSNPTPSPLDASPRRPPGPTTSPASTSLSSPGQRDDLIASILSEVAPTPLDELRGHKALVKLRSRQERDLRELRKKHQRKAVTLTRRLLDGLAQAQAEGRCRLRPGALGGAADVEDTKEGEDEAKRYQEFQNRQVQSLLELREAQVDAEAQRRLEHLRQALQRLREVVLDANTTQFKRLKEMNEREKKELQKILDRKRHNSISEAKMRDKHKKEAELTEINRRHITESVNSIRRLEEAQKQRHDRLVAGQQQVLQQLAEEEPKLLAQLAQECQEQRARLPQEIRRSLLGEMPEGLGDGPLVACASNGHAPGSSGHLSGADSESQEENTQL
Tb MetRS inh = T. brucei MetRS inhibitors, primary screen, biochemical, luminescence; inhibition, % at 11.9 µM; 360,000 tested, 0.4% active; methionyl-tRNA synthetase (Trypanosoma brucei brucei); AID 624268, 2012; purified T. brucei MetRS, ATP depletion, Kinase-Glo luminescence;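 active = inhibition above a per-plate cutoff of the control wells' mean inhibition plus 3 SD, cut at about 5.5% in these data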;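 note: 0% = DMSO wells median and 100% = median of wells with control inhibitor compound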
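Dosing: 11.9 µM compound single dose, 0.9% DMSO; Assay system: purified T. brucei MetRS enzyme; Measured by: Kinase-Glo luciferase luminescence reporting remaining unconsumed ATP; Schedule: 15 min plus 2 h at 25 °C.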
HGIII-sPLA2 inh = human group III sPLA2 inhibitors, primary screen, biochemical, QFRET, BODIPY PC-A2 liposome substrate | QFRET BODIPY PC-A2 liposome hydrolysis, fluorescence | inhibition, % at 12.2 µM | 370,000 tested, 0.56% active | AID 743126, 2013;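 active = inhibition above mean plus 3 SD of compounds lying within the high and low control bounds, cut at about 19% in these data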;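 note: 0% = median of test compound wells and 100% = no enzyme DMSO wells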
PLC-gamma1 inh = PLC-gamma1 enzyme inhibitors, primary screen, biochemical, fluorescence, purified enzyme. 1-phosphatidylinositol 4,5-bisphosphate phosphodiesterase gamma-1 (Homo sapiens), P19174. fluorogenic substrate. inhibition, % at 12.2 µM. 370,000 tested, 0.84% active; in the data active = inhibition above about 9.5%
hGIII sPLA2 conf = human group III sPLA2 inhibitors, confirmation, biochemical, QFRET, triplicate | inhibition, % at 12.2 µM | 2,000 tested, 34% active | shares compounds with HGIII-sPLA2 inh | recombinant hGIII-sPLA2, BODIPY PC-A2 QFRET fluorescence;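 active = mean inhibition across triplicates above the hit cutoff set in the earlier primary screen, cut at about 19% in these data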;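 note: 0% = enzyme with DMSO and 100% = DMSO wells lacking enzyme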
BODIPY interf = 535nm fluorescence optical interference, confirmation, artefact control for HGIII-sPLA2 inhibitor project, biochemical, QFRET. BODIPY FL product fluorescence interference. 2,000 tested, 8.5% active. inhibition, % at 12.2 µM. shares compounds with HGIII-sPLA2 inh;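 active = average inhibition above the solvent-only control mean plus 3 SD, cut at about 6% in these data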;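 note: 0% = DMSO with substrate plus product and 100% = DMSO with substrate alone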
535nm interf DR = 535nm fluorescence optical interference, dose response, artefact control for HGIII-sPLA2 inhibitor project, biochemical, QFRET. shares compounds with HGIII-sPLA2 inh. BODIPY FL product fluorescence interference, cell-free. IC50, µM. 240 tested, under 10 active;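 active = IC50 at or below 10 µM; inactive = IC50 above 10 µM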
An asterisk follows results filed as active; nt = no result shown. Hits are enriched below; roughly 1.9% of the tested compounds scored in any of these assays.

SMILES	PLC-beta3 inh	Tb MetRS inh	HGIII-sPLA2 inh	PLC-gamma1 inh	hGIII sPLA2 conf	BODIPY interf	others
O=C(COc1ccc2c(-c3ccccc3)cc(=O)oc2c1)N[C@@H](Cc1c[nH]c2ccc(O)cc12)C(=O)O	-4	1	-27	-1	nt	nt
CN(Cc1ccccc1)C(=O)c1c[nH]c2ccc(S(=O)(=O)N3CCOCC3)cc2c1=O	-29	0	20*	-17	-4	-6
Cc1ccc(-c2cnc(N)n2C)cc1C	-9	0	20*	-7	9	-13
COC(=O)c1cc(CSC(=N)N)ccc1OCCC(C)C	-2	0	21*	3	29*	-13
Clc1ccccc1-c1ccc2ncnc(NCc3cccs3)c2c1	1	4	-10	2	nt	nt
COc1ccc(C(=O)C2CCCN(C(=O)Cn3ccc(C)n3)C2)cc1OC (stereo not given)	-5	0	2	3	nt	nt
CC(C)(C)C(=O)NC(=S)Nc1ccc(F)cc1	2	0	23*	4	11	-4
CCOC(=O)c1ccc(NC(=O)CN2CCN(c3ccccc3)CC2)cc1	-2	-1	2	-2	nt	nt
COc1ccccc1NC(=S)NC(C)C(c1cccs1)N1CCOCC1 (stereo not given)	-10	0	25*	2	8	-11
Cc1[nH]c2ccccc2c1C(=O)C(=O)N1CC(C)OC(C)C1 (stereo not given)	1	1	3	6	nt	nt
S=C(NCCc1ccccc1)Nc1ncccn1	0	0	20*	0	10	-3
C[C@H]1CN(C(=O)OC(C)(C)C)CCN1c1ccc(N2CC[C@@H](O)C2)c(C#N)c1	-200	nt	17	-157	nt	nt
CCNC1CCS(=O)(=O)C1 (stereo not given)	-6	0	22*	1	2	-3
O=C1CC(=O)CC(c2ccccc2)C1	-4	0	2	-4	nt	nt
NC(=S)N/N=C1\CCSc2ccc(Cl)cc21	-36	0	30*	-8	15	-6
CC1CCCC(NC(=O)COC(=O)/C=C/c2ccc([N+](=O)[O-])cc2)C1C (stereo not given)	-4	0	19*	4	-6	-11
COc1ccc(Cl)cc1C(Nc1cccnc1)c1ccc2cccnc2c1O (stereo not given)	-12	0	31*	-11	35*	-3	535nm interf DR=>122
OC(c1ccccc1)(c1ccccc1)C1CCN(CCCNc2ccccc2F)CC1	3	nt	-20	2	nt	nt
COc1cc(/C=N/NC(=O)c2ccc(N)cc2)ccc1OC(=O)c1cccc(C)c1	-54	-1	-3	-30	nt	nt
CCC(CO)Nc1cccc2c1S(=O)(=O)N(Cc1cn(Cc3cccc(C(F)(F)F)c3)nn1)Cc1ccccc1O2 (stereo not given)	-14	nt	-13	-8	nt	nt
Cc1ccc(S(=O)(=O)CC(=O)Nc2nc(-c3ccccc3)cs2)cc1	3	-2	-40	4	nt	nt
CNC(=S)NNC(=O)c1cccn(Cc2ccc(Cl)cc2Cl)c1=O	-15	nt	18	-15	nt	nt
O=C(NCc1cccnc1)c1ccccc1[N+](=O)[O-]	8	-2	25*	-2	-2	-3
CCNc1c(NS(=O)(=O)c2ccc(OC)c(Cl)c2)c(=O)oc2ccccc12	-8	0	-18	-3	nt	nt
S=c1[nH]cc(-c2ccc(Cl)cc2)n1Cc1ccccc1	-3	0	24*	5	9	2
CN(C)S(=O)(=O)c1ccc(Cl)c(C(=O)NCCNC(=O)c2cc(S(=O)(=O)N(C)C)ccc2Cl)c1	-2	0	21*	-1	-2	-12
C=CCN=C1NC(c2ccc(F)cc2)C(C(=O)OC)=C(C)N1C (stereo not given)	0	nt	23*	-2	6	-10
Cc1ccc(OCC(=O)Nc2cccc(O)c2)cc1C	-36	0	-14	2	nt	nt
O=C(O)c1ccccc1C(=O)Nc1ccc(Nc2ccc([N+](=O)[O-])cc2[N+](=O)[O-])cc1	3	-1	22*	3	18	-2
